Test results reported in ChEMBL document CHEMBL1781932 (J Med Chem, 2011).
Converted amounts (≈) assume the structure as drawn.

Key:
Type in all cases: functional
Staphylococcus aureus [1] = assay: Antimicrobial activity against tetracycline-susceptible Staphylococcus aureus isolate 101 by CLSI dilution method
Staphylococcus aureus [2] = assay: Antimicrobial activity against tetracycline-resistant Staphylococcus aureus isolate 158 harboring tetK gene by CLSI dilution method
Enterococcus faecalis [3] = assay: Antimicrobial activity against tetracycline-susceptible Enterococcus faecalis isolate 103 by CLSI dilution method
In short: (§1)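 Broth microdilution per CLSI in fresh cation-adjusted Mueller Hinton broth, kept at 4 °C before testing, with defibrinated horse blood added as appropriate. Strains were from ATCC. MIC in µg/mL. Runs were accepted when comparator antibiotics against ATCC quality-control strains fell within recommended ranges.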

Enterococcus faecalis [4] = assay: Antimicrobial activity against tetracycline-resistant Enterococcus faecalis isolate 159 harboring […] gene by CLSI dilution method
Streptococcus pneumoniae [5] = assay: Antimicrobial activity against tetracycline-susceptible Streptococcus pneumoniae isolate 106 by CLSI dilution method; in short: as §1
Streptococcus pneumoniae [6] = assay: Antimicrobial activity against tetracycline-resistant Streptococcus pneumoniae isolate 160 harboring tetM gene by CLSI dilution method
Escherichia coli [7] = assay: Antimicrobial activity against tetracycline-susceptible Escherichia coli isolate 107 by CLSI dilution method; in short: as §1
Escherichia coli [8] = assay: Antimicrobial activity against tetracycline-resistant Escherichia coli isolate 155 harboring tetA gene by CLSI dilution method
Acinetobacter baumannii = assay: Antimicrobial activity against tetracycline-susceptible Acinetobacter baumannii isolate 110 by CLSI dilution method; in short: as §1
Pseudomonas aeruginosa = assay: Antimicrobial activity against tetracycline-susceptible Pseudomonas aeruginosa isolate 111 by CLSI dilution method; in short: as §1
Enterobacter cloacae = assay: Antimicrobial activity against tetracycline-susceptible Enterobacter cloacae isolate 108 by CLSI dilution method; in short: as §1
Klebsiella pneumoniae [9] = assay: Antimicrobial activity against tetracycline-resistant Klebsiella pneumoniae isolate 153 harboring tetA gene by CLSI dilution method
Klebsiella pneumoniae [10] = assay: Antimicrobial activity against tetracycline-susceptible Klebsiella pneumoniae isolate 109 by CLSI dilution method; in short: as §1
Staphylococcus aureus [11] = assay: Antimicrobial activity against methicillin-, tetracycline-resistant Staphylococcus aureus isolate 161 harboring tetM gene by CLSI dilution method

Row | Structure (SMILES) | MIC (Staphylococcus aureus [1]) | MIC (Staphylococcus aureus [2]) | MIC (Enterococcus faecalis [3]) | MIC (Enterococcus faecalis [4]) | MIC (Streptococcus pneumoniae [5]) | MIC (Streptococcus pneumoniae [6]) | MIC (Escherichia coli [7]) | MIC (Escherichia coli [8]) | MIC (Acinetobacter baumannii) | MIC (Pseudomonas aeruginosa) | MIC (Enterobacter cloacae) | MIC (Klebsiella pneumoniae [9]) | MIC (Klebsiella pneumoniae [10]) | MIC (Staphylococcus aureus [11])
1 | CN(C)Cc1cccc2c(O)c3c(cc12)C[C@H]1C[C@H]2[C@H](N(C)C)C(O)=C(C(N)=O)C(=O)[C@@]2(O)C(O)=C1C3=O | 1 µg/mL (≈ 1.92 µM) | 0.5 µg/mL (≈ 0.959 µM) | 1 µg/mL (≈ 1.92 µM) | 32 µg/mL (≈ 61.4 µM) | 0.25 µg/mL (≈ 0.479 µM) | 2 µg/mL (≈ 3.83 µM) | 4 µg/mL (≈ 7.67 µM) | > 32 µg/mL | 16 µg/mL (≈ 30.7 µM) | > 32 µg/mL | > 32 µg/mL | > 32 µg/mL | – | –
2 | CCCN(CCC)c1c2c(c(O)c3cc(CN4CCC4)ccc13)C(=O)C1=C(O)[C@]3(O)C(=O)C(C(N)=O)=C(O)[C@@H](N(C)C)[C@@H]3C[C@@H]1C2 | 0.5 µg/mL (≈ 0.79 µM) | 0.5 µg/mL (≈ 0.79 µM) | 0.5 µg/mL (≈ 0.79 µM) | 4 µg/mL (≈ 6.32 µM) | 0.125 µg/mL (≈ 0.198 µM) | 0.5 µg/mL (≈ 0.79 µM) | 32 µg/mL (≈ 50.6 µM) | > 32 µg/mL | 8 µg/mL (≈ 12.6 µM) | > 32 µg/mL | > 32 µg/mL | > 32 µg/mL | > 32 µg/mL | –
3 | CN(C)C1CN(Cc2ccc3cc4c(c(O)c3c2)C(=O)C2=C(O)[C@]3(O)C(=O)C(C(N)=O)=C(O)[C@@H](N(C)C)[C@@H]3C[C@@H]2C4)C1 | 2 µg/mL (≈ 3.47 µM) | 1 µg/mL (≈ 1.73 µM) | 1 µg/mL (≈ 1.73 µM) | – | 0.0625 µg/mL (≈ 0.108 µM) | 1 µg/mL (≈ 1.73 µM) | – | 16 µg/mL (≈ 27.7 µM) | 4 µg/mL (≈ 6.94 µM) | > 32 µg/mL | – | 8 µg/mL (≈ 13.9 µM) | – | –
4 | COc1c2c(c(O)c3cc(CN(C)C)ccc13)C(=O)C1=C(O)[C@]3(O)C(=O)C(C(N)=O)=C(O)[C@@H](N(C)C)[C@@H]3C[C@@H]1C2 | 0.25 µg/mL (≈ 0.453 µM) | 0.25 µg/mL (≈ 0.453 µM) | 0.25 µg/mL (≈ 0.453 µM) | – | 0.0156 µg/mL (≈ 0.0283 µM) | 0.25 µg/mL (≈ 0.453 µM) | – | 8 µg/mL (≈ 14.5 µM) | 1 µg/mL (≈ 1.81 µM) | 32 µg/mL (≈ 58 µM) | – | – | 4 µg/mL (≈ 7.25 µM) | 2 µg/mL (≈ 3.63 µM)
5 | CN(C)c1c2c(c(O)c3cc(CN4CCCC4)ccc13)C(=O)C1=C(O)[C@]3(O)C(=O)C(C(N)=O)=C(O)[C@@H](N(C)C)[C@@H]3C[C@@H]1C2 | 0.5 µg/mL (≈ 0.846 µM) | 0.5 µg/mL (≈ 0.846 µM) | 0.25 µg/mL (≈ 0.423 µM) | 2 µg/mL (≈ 3.39 µM) | < 0.0156 µg/mL | – | 2 µg/mL (≈ 3.39 µM) | 8 µg/mL (≈ 13.5 µM) | 16 µg/mL (≈ 27.1 µM) | > 32 µg/mL | 16 µg/mL (≈ 27.1 µM) | 32 µg/mL (≈ 54.2 µM) | – | 2 µg/mL (≈ 3.39 µM)
6 | CN(C)[C@@H]1C(O)=C(C(N)=O)C(=O)[C@@]2(O)C(O)=C3C(=O)c4c(cc5ccc(CN6CC(C#N)C6)cc5c4O)C[C@H]3C[C@@H]12 | 1 µg/mL (≈ 1.79 µM) | 1 µg/mL (≈ 1.79 µM) | 1 µg/mL (≈ 1.79 µM) | 4 µg/mL (≈ 7.16 µM) | 0.25 µg/mL (≈ 0.448 µM) | 1 µg/mL (≈ 1.79 µM) | 4 µg/mL (≈ 7.16 µM) | > 32 µg/mL | – | > 32 µg/mL | – | 32 µg/mL (≈ 57.3 µM) | 8 µg/mL (≈ 14.3 µM) | 2 µg/mL (≈ 3.58 µM)
7 | CN(C)[C@@H]1C(O)=C(C(N)=O)C(=O)[C@@]2(O)C(O)=C3C(=O)c4c(cc5c(N)cccc5c4O)C[C@H]3C[C@@H]12 | 2 µg/mL (≈ 4.17 µM) | 2 µg/mL (≈ 4.17 µM) | 4 µg/mL (≈ 8.34 µM) | – | 2 µg/mL (≈ 4.17 µM) | – | > 32 µg/mL | > 32 µg/mL | 8 µg/mL (≈ 16.7 µM) | > 32 µg/mL | > 32 µg/mL | > 32 µg/mL | > 32 µg/mL | 4 µg/mL (≈ 8.34 µM)
8 | CN(C)[C@@H]1C(O)=C(C(N)=O)C(=O)[C@@]2(O)C(O)=C3C(=O)c4c(cc5ccccc5c4O)C[C@H]3C[C@@H]12 | 1 µg/mL (≈ 2.15 µM) | – | 0.5 µg/mL (≈ 1.08 µM) | – | 0.25 µg/mL (≈ 0.538 µM) | 0.25 µg/mL (≈ 0.538 µM) | > 32 µg/mL | > 32 µg/mL | 8 µg/mL (≈ 17.2 µM) | > 32 µg/mL | – | – | – | 1 µg/mL (≈ 2.15 µM)
9 | CCNCc1ccc2c(F)c3c(c(O)c2c1)C(=O)C1=C(O)[C@]2(O)C(=O)C(C(N)=O)=C(O)[C@@H](N(C)C)[C@@H]2C[C@@H]1C3 | 0.5 µg/mL (≈ 0.927 µM) | – | 0.25 µg/mL (≈ 0.463 µM) | 2 µg/mL (≈ 3.71 µM) | 0.0313 µg/mL (≈ 0.058 µM) | – | 1 µg/mL (≈ 1.85 µM) | 8 µg/mL (≈ 14.8 µM) | 1 µg/mL (≈ 1.85 µM) | 16 µg/mL (≈ 29.7 µM) | 2 µg/mL (≈ 3.71 µM) | 8 µg/mL (≈ 14.8 µM) | 4 µg/mL (≈ 7.41 µM) | 2 µg/mL (≈ 3.71 µM)
10 | CCCNc1c2c(c(O)c3cc(CN4CCC4)ccc13)C(=O)C1=C(O)[C@]3(O)C(=O)C(C(N)=O)=C(O)[C@@H](N(C)C)[C@@H]3C[C@@H]1C2 | 4 µg/mL (≈ 6.77 µM) | 4 µg/mL (≈ 6.77 µM) | 4 µg/mL (≈ 6.77 µM) | 16 µg/mL (≈ 27.1 µM) | 0.5 µg/mL (≈ 0.846 µM) | 2 µg/mL (≈ 3.39 µM) | 16 µg/mL (≈ 27.1 µM) | > 32 µg/mL | 16 µg/mL (≈ 27.1 µM) | > 32 µg/mL | > 32 µg/mL | > 32 µg/mL | 32 µg/mL (≈ 54.2 µM) | –
11 | CN(C)c1ccc(O)c2c1C[C@H]1C[C@H]3[C@H](N(C)C)C(O)=C(C(N)=O)C(=O)[C@@]3(O)C(O)=C1C2=O [MINOCYCLINE] | 0.0625 µg/mL (≈ 0.137 µM) | 0.0313 µg/mL (≈ 0.0684 µM) | – | 16 µg/mL (≈ 35 µM) | < 0.0156 µg/mL | 2 µg/mL (≈ 4.37 µM) | 0.5 µg/mL (≈ 1.09 µM) | 8 µg/mL (≈ 17.5 µM) | 0.0625 µg/mL (≈ 0.137 µM) | 16 µg/mL (≈ 35 µM) | 2 µg/mL (≈ 4.37 µM) | 8 µg/mL (≈ 17.5 µM) | – | 8 µg/mL (≈ 17.5 µM)
